Data as given in ChEMBL document CHEMBL5321286, “Antiviral Evaluation of Dispirotripiperazines against Hepatitis B Virus” (J Med Chem, 2023).
pEC50: −log10 of the molar value. Active and inactive are the calls of the source. The calls are words filed in the database; no cut-off is given here.

Tests used:
[1] = Cytotoxicity against human HepG2 2.2.15 cells assessed as reduction in cell viability by MTS assay; type: toxicity, cell-based
In short: (§1)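 HepG2 2.2.15 cells seeded at 1.5 × 10^4 cells/well in DMEM with 2% FBS, 380 μg/mL G418 and glutamine, using interior wells only. After 16-24 h, the medium was replaced with serial compound dilutions in triplicate, refreshed at day 3. At day 6, pronase-treated supernatant HBV DNA was measured by TaqMan qPCR against a standard curve (EC50/EC90). MTS viability on the same plate gave CC50; SI = CC50/EC.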

[2] = Selectivity index, ratio of CC50 for cytotoxicity against human HepG2 2.2.15 cells to EC50 for antiviral activity against Hepatitis B virus ayw1 infected in human HepG2 2.2.15 cells; type: toxicity, cell-based; conditions: read-out: Ratio CC50/EC50; in short: as §1
Hepatitis B virus [3] = assay: Antiviral activity against Hepatitis B virus infected in human HepDES19 cells assessed as reduction in viral DNA replication measured after 3 days by q-PCR assay; type: functional, organism-based
In short: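 HepDES19, a HepG2 derivative with a tetracycline-repressible HBV cassette, was induced to replicate HBV by tetracycline withdrawal. Cells were exposed to compound for 3 days. Replication was measured by strand-preferential qPCR.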

[4] = Cytotoxicity against human HepDES19 cells assessed as reduction in cell viability incubated for 72 hrs by MTS assay; type: toxicity, cell-based; conditions: for CC50 at 72 h: HepDES19 cells
In short: (§2)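 HepDES19 (HepG2-derived, tetracycline-repressible HBV cassette) cells were induced to replicate HBV by tetracycline withdrawal and exposed to compound for 3 days. Replication was read by strand-preferential qPCR; cytotoxicity by MTS assay.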

Hepatitis B virus [5] = assay: Antiviral activity against Hepatitis B virus ayw1 infected in human HepG2 2.2.15 cells assessed as reduction in viral DNA replication preincubated for 3 days followed by media replacement and measured 6 days after first dose by q-PCR assay; conditions: ayw1, HepG2 2.2.15, 144 h
Hepatitis B virus [6] = assay: Antiviral activity against Hepatitis B virus ayw1 infected in human HepG2 2.2.15 cells assessed as reduction in viral DNA replication preincubated for 3 days followed by media replacement and measured after 6 days by q-PCR assay; type: functional, organism-based; conditions: ayw1, HepG2 2.2.15
In short: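 HepG2 2.2.15 cells at 1.5 × 10^4 cells/well in DMEM with 2% FBS and 380 μg/mL G418, treated after 16-24 h at several concentrations in triplicate. Compound medium renewed on day 3. Supernatant taken on day 6, pronase-treated, and extracellular HBV DNA measured by TaqMan qPCR against a purified HBV DNA standard curve. EC50 and EC90 taken from the DNA reduction. Lamivudine served as positive control and medium alone as virus control.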

[7] = Selectivity index, ratio of CC50 for cytotoxicity against human HepDES19 cells to EC50 for antiviral activity against Hepatitis B virus infected in human HepDES19 cells; type: toxicity, cell-based; conditions: for selectivity ratio: HepDES19 cells, read-out: Ratio CC50/EC50; in short: as §2
Hepatitis B virus [8] = assay: Antiviral activity against Hepatitis B virus infected in human HepDES19 cells assessed as reduction in capsid accumulation by measuring intracellular HBV nucleocapsid level after 5 days by agarose gel electrophoresis-based assay; type: functional, organism-based; conditions: time 5.0 day
In short: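 HepDES19 cells replicating HBV were treated for 5 days. They were lysed in 10mM Tris pH 7.4, 1% Tween 20 and 150mM NaCl with protease inhibitors. Lysates were digested with micrococcal nuclease plus 10mM CaCl2 (final), normalised for protein by Bradford, and run on native agarose gels. Gels were capillary-blotted to nitrocellulose and probed with anti-HBcAg and an AP-conjugated secondary with BCIP/NBT. Bands were quantified by densitometry.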

[9] = Selectivity index, ratio of CC50 for cytotoxicity against human HepG2 2.2.15 cells to EC90 for antiviral activity against Hepatitis B virus ayw1 infected in human HepG2 2.2.15 cells; type: toxicity, cell-based; in short: as §1
[10] = Hepatitis B virus, HepDES19, 72 h

Compound	CC50 [1]	selectivity ratio [2]	pEC50 (Hepatitis B virus [3]; [10])	CC50 at 72 h [4]	EC90 (Hepatitis B virus [5])	pEC50 (Hepatitis B virus [6])	selectivity ratio [7]	Activity (Hepatitis B virus [8])	selectivity ratio [9]	pEC50 (Hepatitis B virus [3]; hepdes19)	Ratio CC50/EC50 [7]	CC50 ([4]; hepdes19, 72 h, 72 h)
Cc1nc(N2CC[N+]3(CCC[N+]4(CCNCC4)CC3)CC2)c([N+](=O)[O-])c(N2CC[N+]3(CCC[N+]4(CCNCC4)CC3)CC2)n1	> 100 µM	> 15	5.19	100 µM	58.1 µM	5.19	15	Active	> 2	–	–	–
Nc1ccn([C@@H]2CS[C@H](CO)O2)c(=O)n1 [LAMIVUDINE]	> 2 µM	> 113	–	–	0.541 µM	7.74	–	–	> 4	–	–	–
O=Cc1c(N2CC[N+]3(CCC[N+]4(CCNCC4)CC3)CC2)ncnc1N1CC[N+]2(CCC[N+]3(CCNCC3)CC2)CC1	–	–	< 4.00	100 µM	–	–	< 1	–	–	–	–	–
Clc1nc(N2CCC[N+]3(CC2)CC[N+]2(CCCNCC2)CC3)nc(N2CCC[N+]3(CC2)CC[N+]2(CCCNCC2)CC3)n1.[Br-].[Br-].[Br-].[Br-] (configuration not stated)	–	–	–	99 µM	–	–	–	–	–	5.12	13	–
O=[N+]([O-])c1c(N2CC[N+]3(CCC[N+]4(CCNCC4)CC3)CC2)ncnc1N1CC[N+]2(CCC[N+]3(CCNCC3)CC2)CC1	–	–	5.05	100 µM	–	–	11	–	–	–	–	–
O=Cc1c(N2CC[N+]3(CC2)CC[N+]2(CCNCC2)CC3)nc(-c2ccccc2)nc1N1CC[N+]2(CC1)CC[N+]1(CCNCC1)CC2	> 100 µM	> 47	5.68	86 µM	26.5 µM	5.67	41	–	> 4	–	–	–
Cc1nc(N2CC[N+]3(CC2)CC[N+]2(CCNCC2)CC3)c(N)c(N2CC[N+]3(CC2)CC[N+]2(CCNCC2)CC3)n1	> 100 µM	> 54	6.15	100 µM	15.7 µM	5.73	143	–	> 6	–	–	–
Cl.Cl.Clc1nc(N2CCC[N+]3(CC2)CC[N+]2(CCCNCC2)CC3)nc(N2CCC[N+]3(CC2)CC[N+]2(CCCNCC2)CC3)n1.[Br-].[Br-].[Br-].[Br-] (configuration not stated)	–	–	–	–	–	–	–	–	–	< 4.00	0.67	67 µM
Nc1c(N2CCC[N+]3(CC2)CC[N+]2(CCCNCC2)CC3)ncnc1N1CCC[N+]2(CC1)CC[N+]1(CCCNCC1)CC2 (configuration not stated)	–	–	4.40	100 µM	–	–	2.5	–	–	–	–	–
O=Cc1c(N2CC[N+]3(CCC[N+]4(CCNCC4)CC3)CC2)nc(-c2ccccc2)nc1N1CC[N+]2(CCC[N+]3(CCNCC3)CC2)CC1	–	–	4.32	88 µM	–	–	1.8	–	–	–	–	–
Nc1c(N2CC[N+]3(CCC[N+]4(CCNCC4)CC3)CC2)ncnc1N1CC[N+]2(CCC[N+]3(CCNCC3)CC2)CC1	> 100 µM	> 5	4.66	100 µM	78.1 µM	4.66	4.5	–	> 1	–	–	–
O=[N+]([O-])c1c(N2CCC[N+]3(CC2)CC[N+]2(CCCNCC2)CC3)ncnc1N1CCC[N+]2(CC1)CC[N+]1(CCCNCC1)CC2 (configuration not stated)	–	–	5.05	100 µM	–	–	11	–	–	–	–	–
O=Cc1c(N2CCC[N+]3(CC2)CC[N+]2(CCCNCC2)CC3)nc(-c2ccccc2)nc1N1CCC[N+]2(CC1)CC[N+]1(CCCNCC1)CC2 (configuration not stated)	–	–	4.96	92 µM	–	–	8.4	–	–	–	–	–
O=Cc1c(O)nc(N2CC[N+]3(CCC[N+]4(CCNCC4)CC3)CC2)nc1N1CC[N+]2(CCC[N+]3(CCNCC3)CC2)CC1	–	–	6.00	100 µM	–	–	100	–	–	–	–	–
Cc1nc(N2CCC[N+]3(CC2)CC[N+]2(CCCNCC2)CC3)c([N+](=O)[O-])c(N2CCC[N+]3(CC2)CC[N+]2(CCCNCC2)CC3)n1 (configuration not stated)	–	–	5.28	100 µM	–	–	19	–	–	–	–	–
O=Cc1c(N2CCC[N+]3(CC2)CC[N+]2(CCCNCC2)CC3)ncnc1N1CCC[N+]2(CC1)CC[N+]1(CCCNCC1)CC2 (configuration not stated)	–	–	< 4.00	100 µM	–	–	< 1	–	–	–	–	–
Clc1nc(N2CCC[N+]3(CC2)CC[N+]2(CCCNCC2)CC3)nc(N2CCC[N+]3(CC2)CC[N+]2(CCCNCC2)CC3)n1 (configuration not stated)	–	–	–	–	–	–	–	Active	–	–	–	–
